Test results: ChEMBL document CHEMBL1275591, “Cellular pharmacodynamics of the novel biaryloxazolidinone radezolid: studies with infected phagocytic and nonphagocytic cells, using Staphylococcus aureus, Staphylococcus epidermidis, Listeria monocytogenes, and Legionella pneumophila” (Antimicrob Agents Chemother, 2010)
≈ marks a conversion by molar mass, not a printed value.

Key:
[1] = system: Staphylococcus aureus; test: Antimicrobial activity against community acquired methicillin-resistant Staphylococcus aureus NRS384 after 24 hrs; format: functional; conditions: NRS384, 24 h
[2] = system: Staphylococcus aureus; test: Antimicrobial activity against linezolid-resistant Staphylococcus aureus SA238L infected in human osteoblasts cells assessed as log reduction in bacterial count after 24 hrs; format: functional
Procedure, shortened: (§1)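 S. aureus was internalized by adherent nonphagocytic cells: Calu-3, HUVEC, keratinocytes on collagen-coated wells, osteoblasts, or rat embryo fibroblasts. Inoculum was 5 × 10^7 to 1 × 10^8 bacteria/ml with 2 h phagocytosis (HUVEC: 2 × 10^6/ml, 1 h). Cells were then exposed to graded drug concentrations for 24 h. CFU change versus the original inoculum was fitted sigmoidally for Emax and Cs.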

[3] = system: Staphylococcus aureus; test: Antimicrobial activity against linezolid-susceptible Staphylococcus aureus NRS18 infected in THP1 cells after 24 hrs; format: functional, organism-based; conditions: NRS18, THP-1, 24 h
Procedure, shortened: (§2)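 Bacteria were phagocytosed by human THP-1 macrophage-like cells, then exposed to a range of drug concentrations for a fixed time: 24 h for S. aureus, S. epidermidis and L. monocytogenes, 48 h for L. pneumophila. Change in CFU versus the initial inoculum was fitted with a sigmoidal curve to give Emin, Emax (relative maximal efficacy), EC50 and static concentration (Cs).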

[4] = system: Listeria monocytogenes; test: Antimicrobial activity against Listeria monocytogenes infected in THP1 cells after 24 hrs; format: functional, organism-based; conditions: THP-1, 24 h; procedure, shortened: as §2
[5] = system: Staphylococcus aureus; test: Antimicrobial activity against linezolid-resistant Staphylococcus aureus SA238L infected in rat fibroblast cells assessed as log reduction in bacterial count after 24 hrs; format: functional; procedure, shortened: as §1
[6] = system: Staphylococcus aureus; test: Antimicrobial activity against Staphylococcus aureus ATCC 25923 assessed as log reduction in bacterial count at 1 mg/L after 5 hrs; format: functional
Procedure, shortened: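 Time-course test with S. aureus ATCC 25923, either in Mueller-Hinton broth or after phagocytosis by THP-1 cells. Samples were taken over a 5 h incubation with drug at 1 mg/liter. Read-out was the change in CFU relative to the initial inoculum, reported as means.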

[7] = system: Staphylococcus aureus; test: Antimicrobial activity against linezolid-susceptible Staphylococcus aureus SA238 infected in THP1 cells at pH 7.4 after 24 hrs; format: functional, organism-based; conditions: SA238, THP-1, 24 h
[8] = Ratio of drug level for cellular to extracellular region of Staphylococcus aureus infected rat fibroblast at 4 mg/liter after 2 hrs; format: ADME, cell-based
Procedure, shortened: (§3)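 Cells were exposed to [14C]radezolid for 2 or 24 h. Cell-associated drug in lysates was measured by liquid scintillation counting (detection limit 0.003 mg/liter; linear 0.01–0.78 mg/liter). Content was normalised to cell protein (Lowry). It was converted to apparent cellular concentration at 5 μl per mg protein and expressed relative to the extracellular concentration.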

[9] = system: Staphylococcus aureus; test: Antimicrobial activity against linezolid-susceptible Staphylococcus aureus SA238 infected in rat fibroblast cells assessed as log reduction in bacterial count after 24 hrs; format: functional; procedure, shortened: as §1
[10] = system: Staphylococcus aureus; test: Bacteriostatic activity against linezolid-susceptible Staphylococcus aureus SA238 infected in THP1 cells after 24 hrs; format: functional, THP-1
Procedure, shortened: (§4)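 Human THP-1 myelomonocytic (macrophage-like) cells infected with S. aureus, then exposed 24 h to a range of antibiotic concentrations. CFU change was measured against the initial inoculum. A sigmoidal dose-response curve was fitted to give Emin, Emax and EC50, and the apparent static concentration (Cs) was taken from the fit.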

[11] = system: Staphylococcus aureus; test: Antimicrobial activity against linezolid-resistant Staphylococcus aureus SA238L infected in human epidermal keratinocytes cells assessed as log reduction in bacterial count after 24 hrs; format: functional; procedure, shortened: as §1
[12] = system: Staphylococcus aureus; test: Bacteriostatic activity against linezolid-resistant Staphylococcus aureus SA238L infected in THP1 cells after 24 hrs; format: functional, THP-1; procedure, shortened: as §4
[13] = system: Staphylococcus aureus; test: Bacteriostatic activity against linezolid-susceptible Staphylococcus aureus SA238 infected in Calu-3 cells after 24 hrs; format: functional
Procedure, shortened: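 Adherent nonphagocytic cells were infected at 5 × 10^7 to 1 × 10^8 bacteria/ml with 2 h phagocytosis. Cells used: Calu-3 bronchial epithelium grown in uncoated flasks, neonatal foreskin keratinocytes on collagen-coated wells, primary human osteoblasts, and primary rat embryo fibroblasts. Antibiotic was then given over a concentration range for 24 h. Cs came from a sigmoidal fit of CFU change.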

[14] = system: Staphylococcus aureus; test: Antimicrobial activity against linezolid-resistant Staphylococcus aureus SA238L infected in THP1 cells assessed as log reduction in bacterial count after 24 hrs; format: functional, THP-1; procedure, shortened: as §2
[15] = Ratio of drug level for cellular to extracellular region of Staphylococcus aureus infected human keratinocyte at 4 mg/liter after 24 hrs; format: ADME, cell-based; procedure, shortened: as §3
[16] = system: Legionella pneumophila; test: Antimicrobial activity against Legionella pneumophila ATCC 33153 after 48 hrs; format: functional; conditions: ATCC 33153, 48 h

CC(=O)NC[C@H]1CN(c2ccc(-c3ccc(CNCc4cnn[nH]4)cc3)c(F)c2)C(=O)O1 [RADEZOLID]
MIC [1]: 0.5 µg/mL (≈ 1.14 µM)
log10cfu [2]: 0.6
EC50 [3]: 0.09 µg/mL (≈ 0.205 µM)
EC50 [4]: 0.04 µg/mL (≈ 0.0912 µM)
log10cfu [5]: 0.6
log10cfu [6]: 2
EC50 [7]: 0.31 µg/mL (≈ 0.707 µM)
Ratio [8]: 14.4
log10cfu [9]: 0.6
Activity [10]: 0.56 mg/L
log10cfu [11]: 0.6
Activity [12]: 0.97 mg/L
Activity [13]: 0.6 mg/L
log10cfu [14]: -0.77
Ratio [15]: 16.1
MIC [16]: 0.5 µg/mL (≈ 1.14 µM)
